Experimental data published in ChEMBL document CHEMBL1150814, “Schizanrins [corrected] B, C, D, and E, four new lignans from Kadsura matsudai and their antihepatitis activities” (J Nat Prod, 2001).
Values after ≈ are worked out from the molar mass of the structure shown. Active and inactive are the calls of the source. The calls are words filed in the database; no cut-off is given here.

Columns and labels:
[1] = system: Human immunodeficiency virus; experiment: Antiviral activity against HIV replication in human H9 lymphocytes; type: functional, organism-based
Hepatitis B virus [2] = experiment: Antiviral activity against Hepatitis B virus infected in human MS-G2 cells assessed as inhibition of surface antigen secretion at 20 ug/ml after 3 days by ELISA; type: functional; set-up: scale not given: the % may be the effect or the level left
Outline: (§1)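 MS-G2 cells (HepG2 transfected with two copies of HBV genome, secreting virus) grown in RPMI-1640 with 10% fetal calf serum at 37 °C, 5% CO2. Seeded 3 × 10^5 cells/well, attached overnight, then given compound in DMSO (1, 5, 10, 20 μg/mL; DMSO ≤2.5 μL/mL; DMSO-only control). Media collected at 3 days. HBsAg and HBeAg measured by ELISA at 490 nm. % inhibition taken relative to control.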

Hepatitis B virus [3] = experiment: Antiviral activity against Hepatitis B virus infected in human MS-G2 cells assessed as inhibition of surface antigen secretion at 10 ug/ml after 3 days by ELISA; type: functional; set-up: scale not given: the % may be the effect or the level left; outline: as §1
Hepatitis B virus [4] = experiment: Antiviral activity against Hepatitis B virus infected in human MS-G2 cells assessed as inhibition of early antigen secretion at 20 ug/ml after 3 days by ELISA; type: functional; set-up: scale not given: the % may be the effect or the level left; outline: as §1
Hepatitis B virus [5] = experiment: Antiviral activity against Hepatitis B virus infected in human MS-G2 cells assessed as inhibition of early antigen secretion at 10 ug/ml after 3 days by ELISA; type: functional; set-up: scale not given: the % may be the effect or the level left; outline: as §1
[6] = Cytotoxicity against human MS-G2 cells at 10 ug/ml by AST method; type: cell-based
Outline: (§2)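 Cell damage in compound-treated MS-G2 cultures was measured by aspartate transaminase (AST) kit. AST above 25 IU/L was taken as indicating cell damage or lysis.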

[7] = Cytotoxicity against human MS-G2 cells at 20 ug/ml by AST method; type: cell-based; outline: as §2
H9 = experiment: Cytotoxicity against human H9 cells; type: cell-based

| Compound | Activity [1] | Activity (Hepatitis B virus [2]) | Activity (Hepatitis B virus [3]) | Activity (Hepatitis B virus [4]) | Activity (Hepatitis B virus [5]) | Activity [6] | Activity [7] | IC50 (H9) |
| --- | --- | --- | --- | --- | --- | --- | --- | --- |
| CCC(C)C(=O)O[C@@H]1c2cc3c(c(O)c2-c2c(cc(OC)c(OC)c2OC)C[C@@H](C)[C@H]1C)OCO3 (stereo partly specified) [SCHIZARIN B] | inactive | 54.9% | 42.6% | 42.1% | 40.7% | 17.6 IU/L | 15.5 IU/L | – |
| COc1cc2c(c(OC)c1OC)-c1c(cc3c(c1O)OCO3)[C@@H](OC(=O)c1ccccc1)[C@H](C)[C@H](C)C2 [SCHIZARIN E] | inactive | Toxic | <25% | Toxic | 31.8% | 20.2 IU/L | 44.3 IU/L | 2.08 µg/mL (≈ 4.11 µM) |
| CCC(C)C(=O)O[C@H]1c2cc3c(c4c2C(C(=O)C(=O)OC)(CO4)/C(=C\C(=O)OC)C[C@@H](C)[C@H]1C)OCO3 (stereo partly specified) [TAIWANSCHIRIN A] | – | <25% | <25% | 43% | <25% | 14.1 IU/L | 14.8 IU/L | – |
| CCCCCC(=O)O[C@@H]1c2cc3c(c(O)c2-c2c(cc(OC)c(OC)c2OC)C[C@@H](C)[C@H]1C)OCO3 [SCHIZARIN C] | inactive | Toxic | <25% | Toxic | <25% | 16 IU/L | 35.9 IU/L | – |
| CC=C(C)C(=O)O[C@@H]1c2cc3c(c(O)c2-c2c(cc(OC)c(OC)c2OC)C[C@@H](C)[C@H]1C)OCO3 | inactive | Toxic | <25% | Toxic | 25.8% | 16.8 IU/L | 47.8 IU/L | – |
| COC1=C(OC)C(=O)[C@]23COc4c5c(cc(c42)[C@H](OC(=O)/C=C/c2ccccc2)[C@H](C)[C@H](C)CC3=C1)OCO5 [SCHIARISANRIN D] | – | <25% | <25% | 42.9% | 27% | 20.1 IU/L | 22 IU/L | – |
